Drawing on ChEMBL document CHEMBL3046721, “3-(Arylthiomethyl)isoxazole-4,5-dicarboxamides: chemoselective nucleophilic chemistry and insecticidal activity” (2009), this text covers mortality for 55 compounds.

Calls of active or inactive are those of the source.

One test relates to Helicoverpa zea. In words: Insecticidal activity against second-instar larval stage of Helicoverpa zea (corn earworm) fed with artificial diet containing compound assessed as mortality after 5 days by diet-based secondary assay. The format is functional, organism-based. An outline of the steps: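 Follow-up for primary-screen hits (>67% mortality): 128-well diet trays, 1 mL diet containing selected dosages, second-instar larvae. Wells covered with clear plastic, eight wells per treatment, percent mortality averaged over eight wells at 5 days. Approximate LC50 estimated by probit analysis.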

Another test has as its system Aedes aegypti. In words: Insecticidal activity against larvae of Aedes aegypti assessed as mortality after 3 days by high-throughput screening assay. The format is functional, organism-based. The method in brief: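 One-day-old larvae placed in 96-well plates pre-treated with 6 μg/well, applied in 15 μl DMSO-acetone-water (1:1:8) and dried. Plates lidded, held at room temperature, mortality graded 3 days post-treatment. Six replicates per treatment.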

For test [1], the system named is Spodoptera exigua. In words: Insecticidal activity against larvae of Spodoptera exigua fed with artificial diet containing compound assessed as mortality after 6 days by high-throughput screening assay. Set-up: concentration or dose not given beside the values. The format is functional. The method in brief: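 Artificial diet (100 μl/well, 96-well) pretreated with 12 μg compound in 30 μl DMSO-acetone-water (2:1:7), dried several hours, then seeded with eggs. Plates covered, kept in dark at 29°C, mortality recorded 6 days post-treatment. Six replicates per treatment.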

In test [2] the test system is Spodoptera exigua. In words: Insecticidal activity against second-instar larval stage of Spodoptera exigua fed with artificial diet containing compound assessed as mortality at 50 ug/cm2 after 5 days by diet-based secondary assay. The format is functional. As to conditions: 120 h. The method in brief:
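Second-instar larvae on 128-well trays with 1 mL diet dosed at 50 μg/cm2, eight wells per treatment under clear plastic. Percent mortality averaged over the eight wells, scored 5 days after assay start; tested only on primary-screen hits (>67% mortality).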

A word on the mortality: it is the share of the test organisms that died. Regarding `COCCNC(=O)c1c(CS(=O)(=O)c2ccc(Cl)cc2)noc1C(=O)NCc1ccccc1`, the mortality result in the test on Helicoverpa zea and in the test with Aedes aegypti was “inactive” in each case. In addition, the mortality in the test on Spodoptera exigua [1] was 100%. For the same compound, the mortality at 50 µg/cm2 in the test with Spodoptera exigua [2] was 0%.
For the compound `CCCNC(=O)c1onc(CS(=O)(=O)c2ccccc2)c1C(=O)NCCC`, the mortality result in the test on Helicoverpa zea and in the test with Aedes aegypti was “inactive” throughout. Further, the mortality with Spodoptera exigua [1] is given as 100%. For the same compound, in the test on Spodoptera exigua [2], the mortality at 50 µg/cm2 amounted to 0%.
Regarding `COCCNC(=O)c1onc(CS(=O)(=O)c2ccc(Cl)cc2)c1C(=O)NCCOC`, the mortality entry with Helicoverpa zea and with Aedes aegypti was “inactive” throughout. The mortality with Spodoptera exigua [1] stood at 100%. Besides, in the test on Spodoptera exigua [2], the mortality at 50 µg/cm2 worked out at 0%.
`C=CCNC(=O)c1onc(CSc2ccc(F)cc2)c1C(=O)NCC=C`: the mortality entry in the test with Aedes aegypti is “inactive”. Also, the mortality in the test on Spodoptera exigua [1] is 67%. The mortality at 50 µg/cm2 in the test with Spodoptera exigua [2] worked out at 0%.
For `CCCCNC(=O)c1onc(CSc2ccncc2)c1C(=O)NCCCC`, in that order: “inactive”, 67% and 0%.
Take `CCCNC(=O)c1c(CSc2ccc(Cl)cc2)noc1C(=O)NCc1ccccc1`: the mortality result with Helicoverpa zea and with Aedes aegypti was “inactive” each time. Further, the mortality in the test on Spodoptera exigua [1] is on record as 100%. In addition, the mortality at 50 µg/cm2 with Spodoptera exigua [2] turned out to be 0%.
`Cc1cc(C)cc(SCc2noc(C(=O)NC(C)C)c2C(=O)NC(C)C)c1`: the mortality result in the test on Aedes aegypti was “inactive”.
Regarding `CCCNC(=O)c1onc(CSc2ccc(Cl)cc2)c1C(=O)NCCC`, the mortality entry with Aedes aegypti was “inactive”. Moreover, the mortality in the test with Spodoptera exigua [1] is 50%.
As to `CCCCNC(=O)c1c(CS(=O)(=O)c2ccc(Cl)cc2)noc1C(=O)NCc1ccccc1`, the mortality result in the test on Helicoverpa zea and with Aedes aegypti was “inactive” in each case. Moreover, in the test on Spodoptera exigua [1], the mortality amounted to 83%. Also, the mortality at 50 µg/cm2 in the test with Spodoptera exigua [2] amounted to 0%.
For the compound `CCCNC(=O)c1onc(CSc2ccccn2)c1C(=O)NCCC`, in the test on Aedes aegypti, the mortality result was “inactive”. For the same compound, the mortality in the test with Spodoptera exigua [1] was found to be 50%.
Turning to `CC(C)CCNC(=O)c1c(CSc2ccc(Cl)cc2)noc1C(=O)NCc1ccccc1`, in the test on Aedes aegypti, the mortality result was “inactive”. The mortality in the test with Spodoptera exigua [1] turned out to be 67%. Moreover, the mortality at 50 µg/cm2 with Spodoptera exigua [2] was 0%.
For the compound `CC(C)CCNC(=O)c1onc(CSc2ccc(F)cc2)c1C(=O)NCCC(C)C`, the mortality entry in the test on Helicoverpa zea and in the test on Aedes aegypti was “inactive” each time. Besides, the mortality in the test on Spodoptera exigua [1] turned out to be 100%. Besides, the mortality at 50 µg/cm2 in the test with Spodoptera exigua [2] was found to be 38%.
For `CCCCNC(=O)c1c(CS(=O)(=O)c2ccccc2)noc1C(=O)NCc1ccccc1`, the mortality entry with Aedes aegypti is “inactive”. The mortality in the test with Spodoptera exigua [1] is 67%. Moreover, the mortality at 50 µg/cm2 in the test with Spodoptera exigua [2] was found to be 0%.
As for `CCCCNC(=O)c1onc(CSc2cccc(OC)c2)c1C(=O)NCCCC`, the mortality result with Aedes aegypti was “inactive”.
For the compound `O=C(NCc1ccccc1)c1onc(CSc2ccccn2)c1C(=O)NCc1ccccc1`, the mortality entry in the test with Aedes aegypti was “inactive”. The mortality with Spodoptera exigua [1] was found to be 67%. Moreover, the mortality at 50 µg/cm2 in the test on Spodoptera exigua [2] was 0%.
For the compound `O=C(NCc1ccccc1)c1onc(CSc2ccccc2)c1C(=O)NCc1ccccc1`, the mortality result in the test with Aedes aegypti was “inactive”. In the test with Spodoptera exigua [1], the mortality is 67%.
In the same order, the values of `CCCCNC(=O)c1onc(CSc2ccc(F)cc2)c1C(=O)NCCCC` are “inactive” and 50%.
Regarding `O=C(NCc1ccccc1)c1onc(CSc2ccc(Cl)cc2)c1C(=O)NCc1ccccc1`, the mortality entry in the test on Aedes aegypti is “inactive”. Besides, the mortality with Spodoptera exigua [1] was 67%. The mortality at 50 µg/cm2 in the test with Spodoptera exigua [2] was determined as 0%.
As for `CCCCNC(=O)c1onc(CSc2ccc(Cl)cc2)c1C(=O)NCCCC`, the mortality result with Aedes aegypti is “inactive”. The mortality with Spodoptera exigua [1] is on record as 33%.
On to `CC(C)CCNC(=O)c1c(CSc2ccccc2)noc1C(=O)NCc1ccccc1`, for which the mortality result with Aedes aegypti is “inactive”. In addition, the mortality in the test on Spodoptera exigua [1] worked out at 67%. Also, the mortality at 50 µg/cm2 in the test on Spodoptera exigua [2] is 0%.
With `CCCNC(=O)c1onc(CSc2cccc(OC)c2)c1C(=O)NCCC`, the mortality entry in the test on Aedes aegypti was “inactive”. Also, the mortality with Spodoptera exigua [1] was 50%.
For the compound `C=CCNC(=O)c1onc(CSc2cc(C)cc(C)c2)c1C(=O)NCC=C`, the mortality entry in the test with Aedes aegypti was “inactive”. Further, the mortality in the test on Spodoptera exigua [1] is 17%.
For `CCCNC(=O)c1onc(CSc2ccccc2)c1C(=O)NCCC`, in that order: “inactive” and 50%.
Take `COCCNC(=O)c1c(CS(=O)(=O)c2ccccc2)noc1C(=O)NCc1ccccc1`: the mortality result with Helicoverpa zea and with Aedes aegypti was “inactive” each time. For the same compound, the mortality in the test on Spodoptera exigua [1] came out at 100%.
As to `CC(C)CCNC(=O)c1onc(CSc2ccccc2)c1C(=O)NCCC(C)C`, the mortality entry with Aedes aegypti is “inactive”. The mortality in the test on Spodoptera exigua [1] worked out at 33%.
On to `COCCNC(=O)c1onc(CSc2ccccn2)c1C(=O)NCCOC`, for which the mortality entry with Aedes aegypti is “inactive”. Moreover, the mortality in the test with Spodoptera exigua [1] is recorded as 17%.
On to `O=C(NCc1ccccc1)c1onc(CSc2ccncc2)c1C(=O)NCc1ccccc1`, for which the mortality result in the test on Aedes aegypti is “inactive”.
As for `C=CCNC(=O)c1onc(CSc2cccc(OC)c2)c1C(=O)NCC=C`, the mortality entry with Aedes aegypti was “inactive”. For the same compound, in the test on Spodoptera exigua [1], the mortality came to 67%. For the same compound, in the test with Spodoptera exigua [2], the mortality at 50 µg/cm2 amounted to 0%.
Take `CCCNC(=O)c1onc(CSc2ccncc2)c1C(=O)NCCC`: in the test with Aedes aegypti, the mortality entry is “inactive”. In addition, the mortality in the test on Spodoptera exigua [1] was 33%.
Take `COCCNC(=O)c1c(CSc2ccccc2)noc1C(=O)NCc1ccccc1`: in the test with Aedes aegypti, the mortality result was “inactive”. The mortality in the test with Spodoptera exigua [1] turned out to be 17%.
`COCCNC(=O)c1onc(CSc2cc(C)cc(C)c2)c1C(=O)NCCOC`: the mortality entry in the test on Aedes aegypti is “inactive”.
As to `CCCNC(=O)c1onc(CSc2cc(C)cc(C)c2)c1C(=O)NCCC`, the mortality result with Aedes aegypti is “inactive”. In addition, the mortality with Spodoptera exigua [1] is recorded as 50%.
Turning to `CC(C)CCNC(=O)c1onc(CSc2ccccn2)c1C(=O)NCCC(C)C`, in the test with Aedes aegypti, the mortality result is “inactive”.
As to `COc1cccc(SCc2noc(C(=O)NCc3ccccc3)c2C(=O)NCc2ccccc2)c1`, the mortality entry with Aedes aegypti was “inactive”. For the same compound, the mortality with Spodoptera exigua [1] is on record as 50%.
`CCCCNC(=O)c1onc(CSc2ccccc2)c1C(=O)NCCCC`: the mortality result in the test on Aedes aegypti is “inactive”.
On to `CC(C)NC(=O)c1onc(CSc2ccccn2)c1C(=O)NC(C)C`, for which, in the test with Aedes aegypti, the mortality result is “inactive”. The mortality in the test with Spodoptera exigua [1] came to 50%.
In the same order, the values of `C=CCNC(=O)c1onc(CSc2ccncc2)c1C(=O)NCC=C` are “inactive” and 17%.
For the compound `COCCNC(=O)c1onc(CSc2ccc(F)cc2)c1C(=O)NCCOC`, in the test with Aedes aegypti, the mortality result was “inactive”. In addition, the mortality in the test with Spodoptera exigua [1] turned out to be 67%. Moreover, the mortality at 50 µg/cm2 in the test with Spodoptera exigua [2] is 0%.
For `COCCNC(=O)c1onc(CSc2cccc(OC)c2)c1C(=O)NCCOC`, in that order: “inactive”, 67% and 0%.
Take `CC(C)NC(=O)c1c(CS(=O)(=O)c2ccc(Cl)cc2)noc1C(=O)NCc1ccccc1`: in the test on Aedes aegypti, the mortality result was “inactive”.
As to `C=CCNC(=O)c1c(CSc2ccccc2)noc1C(=O)NCc1ccccc1`, in the test on Aedes aegypti, the mortality entry was “inactive”. For the same compound, the mortality in the test with Spodoptera exigua [1] was 0%.
For `CC(C)NC(=O)c1onc(CSc2ccc(F)cc2)c1C(=O)NC(C)C`, the mortality entry in the test on Aedes aegypti was “inactive”. Further, the mortality in the test on Spodoptera exigua [1] is given as 50%.
In the same order, the values of `COCCNC(=O)c1c(CSc2ccc(Cl)cc2)noc1C(=O)NCc1ccccc1` are “inactive” and 17%.
Consider `COCCNC(=O)c1onc(CSc2ccncc2)c1C(=O)NCCOC`, for which the mortality result in the test with Aedes aegypti is “inactive”. Further, the mortality with Spodoptera exigua [1] is on record as 50%.
For `C=CCNC(=O)c1onc(CSc2ccc(Cl)cc2)c1C(=O)NCC=C`, in that order: “inactive” and 17%.
In the case of `CCCCNC(=O)c1onc(CSc2ccccn2)c1C(=O)NCCCC`, the mortality entry in the test on Aedes aegypti is “inactive”.
For `C=CCNC(=O)c1onc(CSc2ccccc2)c1C(=O)NCC=C`, the mortality entry with Aedes aegypti is “inactive”. Besides, the mortality in the test with Spodoptera exigua [1] was determined as 33%.
As for `CCCCNC(=O)c1onc(CSc2cc(C)cc(C)c2)c1C(=O)NCCCC`, in the test with Aedes aegypti, the mortality result was “inactive”.
With `COc1cccc(SCc2noc(C(=O)NCCC(C)C)c2C(=O)NCCC(C)C)c1`, in the test with Aedes aegypti, the mortality entry was “inactive”.
For `CCCNC(=O)c1onc(CSc2ccc(F)cc2)c1C(=O)NCCC`, the mortality result in the test on Aedes aegypti is “inactive”. Further, the mortality in the test with Spodoptera exigua [1] came out at 33%.
For the compound `Cc1cc(C)cc(SCc2noc(C(=O)NCCC(C)C)c2C(=O)NCCC(C)C)c1`, in the test with Aedes aegypti, the mortality entry was “inactive”.
As to `CC(C)CCNC(=O)c1onc(CSc2ccncc2)c1C(=O)NCCC(C)C`, the mortality result with Aedes aegypti is “inactive”. Moreover, in the test on Spodoptera exigua [1], the mortality turned out to be 83%. For the same compound, in the test with Spodoptera exigua [2], the mortality at 50 µg/cm2 amounted to 0%.
Turning to `C=CCNC(=O)c1onc(CSc2ccccn2)c1C(=O)NCC=C`, in the test on Aedes aegypti, the mortality result is “inactive”. In the test on Spodoptera exigua [1], the mortality stood at 17%.
As to `CC(C)NC(=O)c1onc(CSc2ccccc2)c1C(=O)NC(C)C`, in the test with Aedes aegypti, the mortality entry is “inactive”. In the test with Spodoptera exigua [1], the mortality is recorded as 67%. Besides, the mortality at 50 µg/cm2 in the test with Spodoptera exigua [2] turned out to be 0%.
In the same order, the values of `O=C(NCc1ccccc1)c1onc(CSc2ccc(F)cc2)c1C(=O)NCc1ccccc1` are “inactive”, 67% and 0%.
